Measured values published in ChEMBL document CHEMBL1127500, “Structure-activity studies of benzimidazole-based DNA-cleaving agents. Comparison of benzimidazole, pyrrolobenzimidazole, and tetrahydropyridobenzimidazole analogues” (1994).

Experiments:
Type in all cases: functional
[1] = Mean log10 LC50 was determined
Outline: (§1)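 Screened against a panel of up to 60 human cancer cell lines. Read-out is LC50, the drug concentration lethal to 50% of the cells, expressed as log LC50. The mean log LC50 across the screened lines is the centre line of the mean graph. Each line's deviation from that mean is shown as a bar.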

[2] = test system: SK-MEL-5; test: Antitumor activity against SK-MEL-5 cell line; conditions: Homo sapiens; outline: as §1
[3] = test system: LOX IMVI; test: Antitumor activity against LOX IMV cell line; conditions: Homo sapiens, read-out: Log LC50 (the source's name) (converted)
Outline: (§2)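 Drugs were screened against a panel of up to 60 human cancer cell lines. The end-point was LC50, the drug concentration lethal to 50% of the cancer cells. Values were expressed as log LC50 and plotted as mean graphs centred on the log of the panel-mean LC50. Bars to the right mark lines with lower log LC50 than the mean.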

[4] = test system: Malme-3M; test: Antitumor activity against MALME-3M cell line; conditions: Homo sapiens; outline: as §2

CC(=O)OC1CCn2c1nc1c2C(=O)C(C)=C(N2CC2)C1=O (centres undefined)
Mean log LC50 [1]: -6.61 | LC50 [2]: < 10 nM | CC50 [3]: < 10 nM | LC50 [4]: 55 nM
